Data as given in ChEMBL document CHEMBL3227922, “Synthesis and antitumor activity of sugar-ring hydroxyl analogues of daunorubicin” (J Med Chem, 1979).

Assays:
[1] = system: P388; assay: Antitumor activity against mouse P388 cells allografted in CDF1 mouse assessed as tumor inhibition at 12.5 mg/kg, ip on days 5, 9 and 13 relative to untreated control; type: functional; settings: route intraperitoneal
Method in brief: (§1)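 CDF₁ mice given 10⁶ P388 lymphocytic leukemia cells ip on day 0; drug ip on days 5, 9 and 13. Six mice per dose level (five for one compound). T/C % = median survival time as percent of untreated controls. Acute toxic death counted as survival under 5 days after treatment.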

[2] = system: P388; assay: Antitumor activity against mouse P388 cells allografted in CDF1 mouse assessed as tumor inhibition at 50 mg/kg, ip on days 5, 9 and 13 relative to untreated control; type: functional; settings: route intraperitoneal; method in brief: as §1
[3] = system: P388; assay: Antitumor activity against mouse P388 cells allografted in CDF1 mouse assessed as tumor inhibition at 200 mg/kg, ip on days 5, 9 and 13 relative to untreated control; type: functional; settings: route intraperitoneal; method in brief: as §1
[4] = system: P388; assay: Antitumor activity against mouse P388 cells allografted in CDF1 mouse assessed as tumor inhibition at 100 mg/kg, ip on days 5, 9 and 13 relative to untreated control; type: functional; settings: route intraperitoneal; method in brief: as §1
[5] = system: Mus musculus; assay: Toxicity in CDF1 mouse allografted with mouse P388 cells assessed as survival at 12.5 to 200 mg/kg, ip on days 5, 9 and 13; type: organism-based; set-up: dose 12.5-200 mg/kg, route intraperitoneal; settings: in vivo
Method in brief: (§2)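 CDF1 mice were inoculated ip with 10⁶ P388 lymphocytic leukemia cells on day 0. Drug was given ip on days 5, 9 and 13, with six mice per dose level. Read-out was median survival time as percent of untreated controls (T/C). Acute toxic-drug deaths were defined as survival under 5 days after treatment injection.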

[6] = system: P388; assay: Antitumor activity against mouse P388 cells allografted in CDF1 mouse assessed as tumor inhibition at 25 mg/kg, ip on days 5, 9 and 13 relative to untreated control; type: functional; settings: route intraperitoneal; method in brief: as §1
[7] = system: Mus musculus; assay: Toxicity in CDF1 mouse allografted with mouse P388 cells assessed as survival at 25 to 400 mg/kg, ip on days 5, 9 and 13; type: organism-based; set-up: dose 25-400 mg/kg, route intraperitoneal; settings: in vivo
Method in brief: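 Median survival time was expressed as percent of untreated controls (T/C). Acute toxic-drug deaths were scored as survival under 5 days after treatment injection.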

[8] = system: B16; assay: Antitumor activity against mouse B16 cells allografted in BDF1 mouse assessed as tumor inhibition at 12.5 mg/kg, ip on day 5 relative to untreated control; settings: route intraperitoneal
[9] = system: Mus musculus; assay: Toxicity in BDF1 mouse allografted with mouse B16 cells at 100 mg/kg, ip on day 5; settings: in vivo
[10] = system: Mus musculus; assay: Toxicity in BDF1 mouse allografted with mouse B16 cells at 200 mg/kg, ip on day 5; settings: in vivo
[11] = system: P388; assay: Antitumor activity against mouse P388 cells allografted in CDF1 mouse assessed as tumor inhibition at 400 mg/kg, ip on days 5, 9 and 13 relative to untreated control; type: functional; settings: route intraperitoneal; method in brief: as §1
[12] = system: B16; assay: Antitumor activity against mouse B16 cells allografted in BDF1 mouse assessed as tumor inhibition at 50 mg/kg, ip on day 5 relative to untreated control; settings: route intraperitoneal
[13] = system: B16; assay: Antitumor activity against mouse B16 cells allografted in BDF1 mouse assessed as tumor inhibition at 25 mg/kg, ip on day 5 relative to untreated control; settings: route intraperitoneal
[14] = system: Mus musculus; assay: Toxicity in CDF1 mouse allografted with mouse P388 cells assessed as survival at 3.13 to 50 mg/kg, ip on days 5, 9 and 13; type: organism-based; set-up: dose 3.13-50 mg/kg, route intraperitoneal; settings: in vivo; method in brief: as §2
[15] = system: P388; assay: Antitumor activity against mouse P388 cells allografted in CDF1 mouse assessed as tumor inhibition at 6.25 mg/kg, ip on days 5, 9 and 13 relative to untreated control; type: functional; settings: route intraperitoneal; method in brief: as §1
[16] = system: P388; assay: Antitumor activity against mouse P388 cells allografted in CDF1 mouse assessed as tumor inhibition at 3.13 mg/kg, ip on days 5, 9 and 13 relative to untreated control; type: functional; settings: route intraperitoneal; method in brief: as §1
[17] = system: Mus musculus; assay: Toxicity in BDF1 mouse allografted with mouse B16 cells at 16 mg/kg, ip on day 5; settings: in vivo
[18] = system: B16; assay: Antitumor activity against mouse B16 cells allografted in BDF1 mouse assessed as tumor inhibition at 4 mg/kg, ip on day 5 relative to untreated control; settings: route intraperitoneal
[19] = system: B16; assay: Antitumor activity against mouse B16 cells allografted in BDF1 mouse assessed as tumor inhibition at 1 mg/kg, ip on day 5 relative to untreated control; settings: route intraperitoneal
[20] = system: P388; assay: Antitumor activity against mouse P388 cells allografted in CDF1 mouse assessed as tumor inhibition at 2 mg/kg, ip on days 5, 9 and 13 relative to untreated control; type: functional; settings: route intraperitoneal; method in brief: as §1
[21] = system: Mus musculus; assay: Toxicity in CDF1 mouse allografted with mouse P388 cells assessed as survival at 2 to 32 mg/kg, ip on days 5, 9 and 13; type: organism-based; set-up: dose 2-32 mg/kg, route intraperitoneal; settings: in vivo; method in brief: as §2
[22] = system: P388; assay: Antitumor activity against mouse P388 cells allografted in CDF1 mouse assessed as tumor inhibition at 4 mg/kg, ip on days 5, 9 and 13 relative to untreated control; type: functional; settings: route intraperitoneal; method in brief: as §1
[23] = system: P388; assay: Antitumor activity against mouse P388 cells allografted in CDF1 mouse assessed as tumor inhibition at 8 mg/kg, ip on days 5, 9 and 13 relative to untreated control; type: functional; settings: route intraperitoneal; method in brief: as §1
[24] = system: B16; assay: Antitumor activity against mouse B16 cells allografted in BDF1 mouse assessed as tumor inhibition at 2 mg/kg, ip on day 5 relative to untreated control; settings: route intraperitoneal
[25] = system: P388; assay: Antitumor activity against mouse P388 cells allografted in CDF1 mouse assessed as tumor inhibition at 16 mg/kg, ip on days 5, 9 and 13 relative to untreated control; type: functional; settings: route intraperitoneal; method in brief: as §1
[26] = system: P388; assay: Antitumor activity against mouse P388 cells allografted in CDF1 mouse assessed as tumor inhibition at 32 mg/kg, ip on days 5, 9 and 13 relative to untreated control; type: functional; settings: route intraperitoneal; method in brief: as §1
[27] = system: Mus musculus; assay: Toxicity in BDF1 mouse allografted with mouse B16 cells at 1 to 16 mg/kg, ip on day 5; settings: in vivo
[28] = system: B16; assay: Antitumor activity against mouse B16 cells allografted in BDF1 mouse assessed as tumor inhibition at 16 mg/kg, ip on day 5 relative to untreated control; settings: route intraperitoneal
[29] = system: Mus musculus; assay: Toxicity in CDF1 mouse allografted with mouse P388 cells assessed as survival at 1 to 16 mg/kg, ip on days 5, 9 and 13; type: organism-based; set-up: dose 1-16 mg/kg, route intraperitoneal; settings: in vivo; method in brief: as §2
[30] = system: P388; assay: Antitumor activity against mouse P388 cells allografted in CDF1 mouse assessed as tumor inhibition at 1 mg/kg, ip on days 5, 9 and 13 relative to untreated control; type: functional; settings: route intraperitoneal; method in brief: as §1
[31] = system: B16; assay: Antitumor activity against mouse B16 cells allografted in BDF1 mouse assessed as tumor inhibition at 8 mg/kg, ip on day 5 relative to untreated control; settings: route intraperitoneal

COc1cccc2c1C(=O)c1c(O)c3c(c(O)c1C2=O)C[C@@](O)(C(C)=O)C[C@@H]3O[C@H]1C[C@H](OC(C)=O)[C@H](OC(C)=O)[C@H](C)O1
T/C [1]: 100%
T/C [2]: 110%
T/C [3]: 186%
T/C [4]: 155%
Activity [5]: Non-toxic
T/C [6]: 108%

COc1cccc2c1C(=O)c1c(O)c3c(c(O)c1C2=O)C[C@@](O)(C(C)=O)C[C@@H]3O[C@H]1C[C@H](O)[C@H](O)[C@H](C)O1
Activity [7]: Non-toxic
T/C [8]: 113%
T/C [2]: 183%
Activity [9]: Toxic
T/C [4]: 156%
Activity [10]: Toxic
T/C [11]: 89%
T/C [6]: 125%
T/C [12]: 146%
T/C [13]: 126%

COc1cccc2c1C(=O)c1c(O)c3c(c(O)c1C2=O)C[C@@](O)(C(C)=O)C[C@@H]3O[C@@H]1C[C@H](OC(=O)c2ccc([N+](=O)[O-])cc2)[C@H](OC(=O)c2ccc([N+](=O)[O-])cc2)[C@@H](C)O1
Activity [14]: Non-toxic
T/C [1]: 110%
T/C [2]: 105%
T/C [15]: 106%
T/C [16]: 101%
T/C [6]: 107%

COc1cccc2c1C(=O)c1c(O)c3c(c(O)c1C2=O)C[C@@](O)(C(C)=O)C[C@@H]3O[C@H]1C[C@H](OC(=O)c2ccc([N+](=O)[O-])cc2)[C@H](OC(=O)c2ccc([N+](=O)[O-])cc2)[C@@H](C)O1
Activity [14]: Non-toxic
T/C [1]: 99%
T/C [2]: 101%
T/C [15]: 100%
T/C [16]: 98%
T/C [6]: 106%

COc1cccc2c1C(=O)c1c(O)c3c(c(O)c1C2=O)C[C@@](O)(C(C)=O)C[C@@H]3O[C@@H]1C[C@H](O)[C@H](O)[C@@H](C)O1
Activity [14]: Non-toxic
T/C [1]: 100%
T/C [2]: 101%
T/C [15]: 100%
T/C [16]: 99%
T/C [6]: 101%

COc1cccc2c1C(=O)c1c(O)c3c(c(O)c1C2=O)C[C@@](O)(C(C)=O)C[C@@H]3O[C@H]1C[C@H](O)[C@H](O)[C@@H](C)O1
Activity [14]: Non-toxic
T/C [1]: 97%
T/C [2]: 102%
T/C [15]: 102%
T/C [16]: 100%
T/C [6]: 100%

COc1cccc2c1C(=O)c1c(O)c3c(c(O)c1C2=O)C[C@@](O)(C(C)=O)C[C@@H]3O[C@H]1C[C@H](N)[C@H](O)[C@H](C)O1 [DAUNORUBICIN]
Activity [17]: Toxic
T/C [18]: 96%
T/C [19]: 122%
T/C [20]: 116%
Activity [21]: Non-toxic
T/C [22]: 123%
T/C [23]: 151%
T/C [24]: 127%
T/C [25]: 122%
T/C [26]: 97%

COc1cccc2c1C(=O)c1c(O)c3c(c(O)c1C2=O)C[C@@](O)(C(=O)CO)C[C@@H]3O[C@H]1C[C@H](N)[C@H](O)[C@H](C)O1 [DOXORUBICIN]
T/C [18]: 132%
T/C [19]: 118%
T/C [20]: 132%
Activity [27]: Non-toxic
T/C [28]: 156%
Activity [29]: Non-toxic
T/C [22]: 149%
T/C [23]: 150%
T/C [24]: 122%
T/C [30]: 118%
T/C [25]: 114%
T/C [31]: 150%
